Measured values from ChEMBL document CHEMBL1147862, “Studies on synthesis and pharmacological activities of 3,6-disubstituted-1,2,4-triazolo[3,4-b]-1,3,4-thiadiazoles and their dihydro analogues” (2007).

Legend:
Type in all cases: functional
[1] = tested on: Mus musculus; assay: Analgesic activity in Swiss mouse assessed as increase in reaction time at 20 mg/kg, po after 90 mins by Eddy's hot plate technique
How it was run: (§1)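 Swiss mice of either sex, 25–35 g, placed one at a time on a hot plate held at 55 °C. End point is paw licking or jumping, whichever comes first, with a 15 s cut-off to avoid paw injury. Reaction time is recorded and reported as percent increase in reaction time.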

[2] = tested on: Mus musculus; assay: Analgesic activity in Swiss mouse assessed as increase in reaction time at 20 mg/kg, po after 30 mins by Eddy's hot plate technique; how it was run: as §1
[3] = tested on: Pseudomonas aeruginosa; assay: Antibacterial activity against Pseudomonas aeruginosa at 10 ug/ml by agar plate diffusion technique; conditions: read-out: IZ
[4] = tested on: Pseudomonas aeruginosa; assay: Antibacterial activity against Pseudomonas aeruginosa at 20 ug/ml by agar plate diffusion technique; conditions: read-out: IZ
[5] = tested on: Aspergillus niger; assay: Antifungal activity against Aspergillus niger at 30 ug/ml by paper disc method; conditions: read-out: IZ
[6] = tested on: Staphylococcus aureus; assay: Antibacterial activity against Staphylococcus aureus at 10 ug/ml by agar plate diffusion technique; conditions: read-out: IZ
[7] = tested on: Mus musculus; assay: Analgesic activity in Swiss mouse assessed as increase in reaction time at 20 mg/kg, po after 60 mins by Eddy's hot plate technique; how it was run: as §1
[8] = tested on: Aspergillus niger; assay: Antifungal activity against Aspergillus niger at 10 ug/ml by paper disc method; conditions: read-out: IZ
[9] = tested on: Rattus norvegicus; assay: Antiinflammatory activity in Wistar Albino rat assessed as inhibition of carrageenan-induced paw oedema at 20 mg/kg after 1 hr relative to control
How it was run: (§2)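 Wistar albino rats, 150–200 g, six per group, dosed orally with a 20 mg/kg suspension; control gets 0.1 ml 1% gum acacia. After 30 min, 0.1 ml 1% carrageenan in saline is injected subplantar into the right hind paw. Paw volume is read by plethysmograph at 0–4 h. Inhibition = 100(1 − Vtest/Vcontrol) on mean volume increase.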

[10] = tested on: Candida albicans; assay: Antifungal activity against Candida albicans at 20 ug/ml by paper disc method; conditions: read-out: IZ
[11] = tested on: Rattus norvegicus; assay: Antiinflammatory activity in Wistar Albino rat assessed as inhibition of carrageenan-induced paw oedema at 20 mg/kg after 3 hrs relative to control; how it was run: as §2
[12] = tested on: Escherichia coli; assay: Antibacterial activity against Escherichia coli at 20 ug/ml by agar plate diffusion technique; conditions: read-out: IZ
[13] = tested on: Bacillus subtilis; assay: Antibacterial activity against Bacillus subtilis at 30 ug/ml by agar plate diffusion technique; conditions: read-out: IZ
[14] = tested on: Aspergillus niger; assay: Antifungal activity against Aspergillus niger at 20 ug/ml by paper disc method; conditions: read-out: IZ
[15] = tested on: Escherichia coli; assay: Antibacterial activity against Escherichia coli at 30 ug/ml by agar plate diffusion technique; conditions: read-out: IZ
[16] = tested on: Bacillus subtilis; assay: Antibacterial activity against Bacillus subtilis at 20 ug/ml by agar plate diffusion technique; conditions: read-out: IZ
[17] = tested on: Rattus norvegicus; assay: Antiinflammatory activity in Wistar Albino rat assessed as inhibition of carrageenan-induced paw oedema at 20 mg/kg after 2 hrs relative to control; how it was run: as §2
[18] = tested on: Rattus norvegicus; assay: Antiinflammatory activity in Wistar Albino rat assessed as inhibition of carrageenan-induced paw oedema at 20 mg/kg after 4 hrs relative to control; how it was run: as §2
[19] = tested on: Candida albicans; assay: Antifungal activity against Candida albicans at 10 ug/ml by paper disc method; conditions: read-out: IZ
[20] = tested on: Staphylococcus aureus; assay: Antibacterial activity against Staphylococcus aureus at 20 ug/ml by agar plate diffusion technique; conditions: read-out: IZ
[21] = tested on: Staphylococcus aureus; assay: Antibacterial activity against Staphylococcus aureus at 30 ug/ml by agar plate diffusion technique; conditions: read-out: IZ
[22] = tested on: Bacillus subtilis; assay: Antibacterial activity against Bacillus subtilis at 10 ug/ml by agar plate diffusion technique; conditions: read-out: IZ
[23] = tested on: Candida albicans; assay: Antifungal activity against Candida albicans at 30 ug/ml by paper disc method; conditions: read-out: IZ
[24] = tested on: Pseudomonas aeruginosa; assay: Antibacterial activity against Pseudomonas aeruginosa at 30 ug/ml by agar plate diffusion technique; conditions: read-out: IZ
[25] = tested on: Escherichia coli; assay: Antibacterial activity against Escherichia coli at 10 ug/ml by agar plate diffusion technique; conditions: read-out: IZ

| SMILES | Activity [1] | Activity [2] | zone of inhibition at 10 µg/mL [3] | zone of inhibition at 20 µg/mL [4] | zone of inhibition at 30 µg/mL [5] | zone of inhibition at 10 µg/mL [6] | Activity [7] | zone of inhibition at 10 µg/mL [8] | inhibition in vivo at 20 mg/kg [9] | zone of inhibition at 20 µg/mL [10] | inhibition in vivo at 20 mg/kg [11] | zone of inhibition at 20 µg/mL [12] | zone of inhibition at 30 µg/mL [13] | zone of inhibition at 20 µg/mL [14] | zone of inhibition at 30 µg/mL [15] | zone of inhibition at 20 µg/mL [16] | inhibition in vivo at 20 mg/kg [17] | inhibition in vivo at 20 mg/kg [18] | zone of inhibition at 10 µg/mL [19] | zone of inhibition at 20 µg/mL [20] | further results |
| --- | --- | --- | --- | --- | --- | --- | --- | --- | --- | --- | --- | --- | --- | --- | --- | --- | --- | --- | --- | --- | --- |
| COc1ccc(Cc2nnc3n2NC(c2cccn2C)S3)cc1OC (stereo not given) | 19.24% | 5.62% | 4.12 mm | 7.48 mm | 12.6 mm | 3.74 mm | 10.24% | 4.35 mm | 13.4% | 7.1 mm | 18.4% | 6.71 mm | 9.12 mm | 7.9 mm | 10.2 mm | 6.3 mm | 15.8% | 19.9% | 4.18 mm | 5.92 mm | zone of inhibition at 30 µg/mL [21]: 10.6 mm; zone of inhibition at 10 µg/mL [22]: 3.3 mm; zone of inhibition at 30 µg/mL [23]: 12.1 mm; zone of inhibition at 30 µg/mL [24]: 11.4 mm; zone of inhibition at 10 µg/mL [25]: 3.95 mm |
| COc1ccc(Cl)c(-c2nnc3sc(Cc4c[nH]c5ccccc45)nn23)c1 | 34.24% | 19.48% | 4.12 mm | 8.16 mm | 12.9 mm | 4.8 mm | 28.32% | 5.1 mm | 8.8% | 9.48 mm | 21.4% | 8.12 mm | 12.3 mm | 10.1 mm | 12.4 mm | 7.6 mm | 16.5% | 34.7% | 5.86 mm | 7.59 mm | zone of inhibition at 30 µg/mL [21]: 12.6 mm; zone of inhibition at 10 µg/mL [22]: 4.33 mm; zone of inhibition at 30 µg/mL [23]: 12.5 mm; zone of inhibition at 30 µg/mL [24]: 12.2 mm; zone of inhibition at 10 µg/mL [25]: 4.78 mm |
| COc1ccc(Cc2nnc3sc(-c4ccnc5ccccc45)nn23)cc1OC | 21.96% | 7.55% | 7.7 mm | 14.1 mm | 18 mm | 6.96 mm | 16.8% | 6.32 mm | 14.6% | 13.7 mm | 19.1% | 14.4 mm | 18.7 mm | 13 mm | 18.6 mm | 13.3 mm | 17.1% | 24.8% | 6.14 mm | 12.6 mm | zone of inhibition at 30 µg/mL [21]: 18.3 mm; zone of inhibition at 10 µg/mL [22]: 7.4 mm; zone of inhibition at 30 µg/mL [23]: 17.8 mm; zone of inhibition at 30 µg/mL [24]: 18.2 mm; zone of inhibition at 10 µg/mL [25]: 7.85 mm |
| Cc1occc1-c1nnc2sc(-c3cc(O)nc(O)c3)nn12 | 19.35% | 4.35% | 5.95 mm | 9.81 mm | 14.8 mm | 6.07 mm | 11.45% | 5.14 mm | 6.25% | 10 mm | 16.5% | 8.79 mm | 14.8 mm | 8.48 mm | 14.1 mm | 10.4 mm | 11.4% | 21.7% | 5.34 mm | 10.8 mm | zone of inhibition at 30 µg/mL [21]: 14.5 mm; zone of inhibition at 10 µg/mL [22]: 6.02 mm; zone of inhibition at 30 µg/mL [23]: 17.3 mm; zone of inhibition at 30 µg/mL [24]: 14.2 mm; zone of inhibition at 10 µg/mL [25]: 5.38 mm |
| Cc1cc(-c2nn3c(-c4ccoc4C)nnc3s2)c2ccccc2n1 | 20.34% | 6.04% | 6 mm | 11.8 mm | 17.4 mm | 7.1 mm | 11.35% | 6 mm | 7.23% | 12.6 mm | 18.6% | 10.5 mm | 17.1 mm | 13.5 mm | 17 mm | 12.5 mm | 13.4% | 26.3% | 5.84 mm | 13.7 mm | zone of inhibition at 30 µg/mL [21]: 17.9 mm; zone of inhibition at 10 µg/mL [22]: 7.38 mm; zone of inhibition at 30 µg/mL [23]: 19 mm; zone of inhibition at 30 µg/mL [24]: 16.8 mm; zone of inhibition at 10 µg/mL [25]: 6.28 mm |
| COc1ccc(Cc2nnc3sc(-c4cc(-c5ccccc5)nc5ccccc45)nn23)cc1OC | 25.11% | 5.36% | 5.92 mm | 10.8 mm | 16.7 mm | 5.12 mm | 17.26% | 6.14 mm | 12.3% | 11.4 mm | 20.2% | 11.3 mm | 15.9 mm | 11.5 mm | 16.9 mm | 10.2 mm | 18.7% | 22.2% | 5.82 mm | 10.3 mm | zone of inhibition at 30 µg/mL [21]: 16.7 mm; zone of inhibition at 10 µg/mL [22]: 5.76 mm; zone of inhibition at 30 µg/mL [23]: 17.9 mm; zone of inhibition at 30 µg/mL [24]: 16 mm; zone of inhibition at 10 µg/mL [25]: 6.08 mm |
| COc1ccc(Cl)c(-c2nnc3sc(Cc4c(C)[nH]c5ccc(OC)cc45)nn23)c1 | 35.24% | 19.48% | 4.15 mm | 7.92 mm | 12.3 mm | 4.17 mm | 28.54% | 4.56 mm | 11.3% | 8.72 mm | 26.1% | 7.28 mm | 11.9 mm | 8.24 mm | 12.3 mm | 7.18 mm | 20% | 32.7% | 4.35 mm | 8.12 mm | zone of inhibition at 30 µg/mL [21]: 12.1 mm; zone of inhibition at 10 µg/mL [22]: 4.12 mm; zone of inhibition at 30 µg/mL [23]: 11.7 mm; zone of inhibition at 30 µg/mL [24]: 12.4 mm; zone of inhibition at 10 µg/mL [25]: 4.26 mm |
| Cc1occc1-c1nnc2sc(-c3cc(-c4ccccc4)nc4ccccc34)nn12 | 21.1% | 4.86% | 7.12 mm | 12 mm | 17.7 mm | 6.18 mm | 14.48% | 5.92 mm | 11.8% | 14.8 mm | 16.4% | 13.2 mm | 16.9 mm | 11 mm | 17.4 mm | 11.8 mm | 14.5% | 24.4% | 6.27 mm | 12.7 mm | zone of inhibition at 30 µg/mL [21]: 17.5 mm; zone of inhibition at 10 µg/mL [22]: 6.16 mm; zone of inhibition at 30 µg/mL [23]: 19.4 mm; zone of inhibition at 30 µg/mL [24]: 17.3 mm; zone of inhibition at 10 µg/mL [25]: 7.64 mm |
